Laboratory results published in ChEMBL document CHEMBL1914423, “New imidazo[2,1-b]thiazole derivatives: synthesis, in vitro anticancer evaluation, and in silico studies” (Eur J Med Chem, 2011).

Columns and labels:
HL-60(TB) = assay: Anticancer activity against human HL-60(TB) cells assessed as cell growth at 10^-5 M after 48 hrs by SRB assay; assay type: functional; conditions: HL-60, 48 h, read-out: Activity
Method in brief: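 NCI-60 single-dose screen. Cells in RPMI 1640 with 5% FBS and 2 mM L-glutamine were plated at 5000–40,000 cells/well and preincubated 24 h at 37 °C before one compound concentration. Time-zero plates were TCA-fixed at drug addition. For suspension cells, settled cells were fixed with cold TCA, then SRB-stained and read at 515 nm. Percent growth was calculated from time-zero, control and treated absorbances.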

SF-295 = assay: Anticancer activity against human SF295 cells assessed as cell growth at 10^-5 M after 48 hrs by SRB assay; assay type: functional; conditions: SF-295, 48 h, read-out: Activity
HCT-15 = assay: Anticancer activity against human HCT15 cells assessed as cell growth at 10^-5 M after 48 hrs by SRB assay; assay type: functional; conditions: HCT-15, 48 h, read-out: Activity
Method in brief: (§1)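 NCI-60 single-dose screen at one concentration. Cells grown in RPMI 1640 with 5% FBS and 2 mM L-glutamine, plated at 5000–40,000 cells/well, and pre-incubated 24 h at 37 °C in 5% CO2 before DMSO-dissolved drug was added. Cells fixed with TCA, SRB-stained, absorbance read at 515 nm. Percent growth calculated against time-zero and untreated control plates.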

A498 = assay: Anticancer activity against human A498 cells assessed as cell growth at 10^-5 M after 48 hrs by SRB assay; assay type: functional; conditions: A498, 48 h, read-out: Activity; method in brief: as §1
OVCAR-3 = assay: Anticancer activity against human OVCAR3 cells assessed as cell growth at 10^-5 M after 48 hrs by SRB assay; assay type: functional; conditions: OVCAR-3, 48 h, read-out: Activity
NCI-H226 = assay: Anticancer activity against human NCI-H226 cells assessed as cell growth at 10^-5 M after 48 hrs by SRB assay; assay type: functional; conditions: NCI-H226, 48 h, read-out: Activity
RPMI-8226 = assay: Anticancer activity against human RPMI8226 cells assessed as cell growth at 10^-5 M after 48 hrs by SRB assay; assay type: functional; conditions: RPMI-8226, 48 h, read-out: Activity
KM12 = assay: Anticancer activity against human KM12 cells assessed as cell growth at 10^-5 M after 48 hrs by SRB assay; assay type: functional; conditions: KM12, 48 h, read-out: Activity; method in brief: as §1
OVCAR-5 = assay: Anticancer activity against human OVCAR5 cells assessed as cell growth at 10^-5 M after 48 hrs by SRB assay; assay type: functional; conditions: OVCAR-5, 48 h, read-out: Activity
SF-268 = assay: Anticancer activity against human SF268 cells assessed as cell growth at 10^-5 M after 48 hrs by SRB assay; assay type: functional; conditions: SF-268, 48 h, read-out: Activity
SNB-75 = assay: Anticancer activity against human SNB75 cells assessed as cell growth at 10^-5 M after 48 hrs by SRB assay; assay type: functional; conditions: SNB-75, 48 h, read-out: Activity
Method in brief: (§2)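 NCI-60 single-dose screen: cells in RPMI 1640 with 5% FBS and 2 mM L-glutamine, plated at 5000–40,000 cells/well by doubling time, and preincubated 24 h at 37 °C. Compound given at one concentration from DMSO stock. Cells TCA-fixed and SRB-stained, absorbance at 515 nm. Percent growth relative to time-zero and untreated controls; inhibition % = 100 − growth %.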

K562 = assay: Anticancer activity against human K562 cells assessed as cell growth at 10^-5 M after 48 hrs by SRB assay; assay type: functional; conditions: K562, 48 h, read-out: Activity; method in brief: as §1
Malme-3M = assay: Anticancer activity against human MALME-3M cells assessed as cell growth at 10^-5 M after 48 hrs by SRB assay; assay type: functional; conditions: read-out: Activity; method in brief: as §1
CAKI-1 = assay: Anticancer activity against human Caki1 cells assessed as cell growth at 10^-5 M after 48 hrs by SRB assay; assay type: functional; conditions: CAKI-1, 48 h, read-out: Activity; method in brief: as §1
ACHN = assay: Anticancer activity against human ACHN cells assessed as cell growth at 10^-5 M after 48 hrs by SRB assay; assay type: functional; conditions: read-out: Activity; method in brief: as §1
HCC 2998 = assay: Anticancer activity against human HCC2998 cells assessed as cell growth at 10^-5 M after 48 hrs by SRB assay; assay type: functional; conditions: HCC 2998, 48 h, read-out: Activity; method in brief: as §1
[1] = Antiproliferative activity against human A375P cells after 48 hrs by MTT assay; assay type: functional, cell-based
Method in brief: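 A375P cells in DMEM with 10% FBS at 37 °C, 5% CO2. Seeded at 5×10³ cells/well, held 24 h, then treated with 12-point 3-fold serial dilutions for 48 h. Viability by MTT reduction. IC50 values are means of triplicate experiments.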

PC-3 = assay: Anticancer activity against human PC3 cells assessed as cell growth at 10^-5 M after 48 hrs by SRB assay; assay type: functional; conditions: PC-3, 48 h, read-out: Activity
SK-MEL-28 = assay: Anticancer activity against human SK-MEL-28 cells assessed as cell growth at 10^-5 M after 48 hrs by SRB assay; assay type: functional; conditions: SK-MEL-28, 48 h, read-out: Activity
MDA-MB-435 = assay: Anticancer activity against human MDA-MB-435 cells assessed as cell growth at 10^-5 M after 48 hrs by SRB assay; assay type: functional; conditions: MDA-MB-435, 48 h, read-out: Activity
LOX IMVI = assay: Anticancer activity against human LOXIMVI cells assessed as cell growth at 10^-5 M after 48 hrs by SRB assay; assay type: functional; conditions: read-out: Activity; method in brief: as §1
OVCAR-8 = assay: Anticancer activity against human OVCAR8 cells assessed as cell growth at 10^-5 M after 48 hrs by SRB assay; assay type: functional; conditions: OVCAR-8, 48 h, read-out: Activity
786-0 = assay: Anticancer activity against human 786-0 cells assessed as cell growth at 10^-5 M after 48 hrs by SRB assay; assay type: functional; conditions: 786-0, 48 h, read-out: Activity; method in brief: as §1
SN12C = assay: Anticancer activity against human SN12C cells assessed as cell growth at 10^-5 M after 48 hrs by SRB assay; assay type: functional; conditions: read-out: Activity
SK-OV-3 = assay: Anticancer activity against human SKOV3 cells assessed as cell growth at 10^-5 M after 48 hrs by SRB assay; assay type: functional; conditions: SK-OV-3, 48 h, read-out: Activity
DU-145 = assay: Anticancer activity against human DU145 cells assessed as cell growth at 10^-5 M after 48 hrs by SRB assay; assay type: functional; conditions: DU-145, 48 h, read-out: Activity; method in brief: as §1
U-251 = assay: Anticancer activity against human U251 cells assessed as cell growth at 10^-5 M after 48 hrs by SRB assay; assay type: functional; conditions: U-251, 48 h, read-out: Activity; method in brief: as §2

| SMILES | growth at 10 µM (HL-60(TB)) [%] | growth at 10 µM (SF-295) [%] | growth at 10 µM (HCT-15) [%] | growth at 10 µM (A498) [%] | growth at 10 µM (OVCAR-3) [%] | growth at 10 µM (NCI-H226) [%] | growth at 10 µM (RPMI-8226) [%] | growth at 10 µM (KM12) [%] | growth at 10 µM (OVCAR-5) [%] | growth at 10 µM (SF-268) [%] | growth at 10 µM (SNB-75) [%] | growth at 10 µM (K562) [%] | growth at 10 µM (Malme-3M) [%] | growth at 10 µM (CAKI-1) [%] | growth at 10 µM (ACHN) [%] | growth at 10 µM (HCC 2998) [%] | IC50 [1] [µM] | growth at 10 µM (PC-3) [%] | growth at 10 µM (SK-MEL-28) [%] | growth at 10 µM (MDA-MB-435) [%] | other results |
| --- | --- | --- | --- | --- | --- | --- | --- | --- | --- | --- | --- | --- | --- | --- | --- | --- | --- | --- | --- | --- | --- |
| COc1cccc(-c2nc3sccn3c2-c2ccnc(NCCNC(=O)c3ccccc3)n2)c1 | 94.2 | 85.4 | 81.9 | 66.3 | 89.2 | 79.3 | 41.6 | 87.8 | 99.1 | 92.7 | 92.6 | 67.5 | 26.7 | 84.3 | 65.8 | 114 | > 10 | 79.7 | 64.2 | 55.2 | growth at 10 µM (LOX IMVI): 54.8%; growth at 10 µM (OVCAR-8): 62.5%; growth at 10 µM (786-0): 78.4%; growth at 10 µM (SN12C): 84.3%; growth at 10 µM (SK-OV-3): 88.5%; growth at 10 µM (DU-145): 100%; growth at 10 µM (U-251): 102% |
| COc1cccc(-c2nc3sccn3c2-c2ccnc(NCCNC(=O)c3ccccc3O)n2)c1 | 99.5 | 101 | 66.1 | 89.7 | 75 | 97.7 | 26 | 77.2 | 112 | 93.6 | 103 | 59.4 | 57.5 | 68.8 | 62 | 113 | 7.5 | 62.8 | 77.1 | 54.3 | growth at 10 µM (LOX IMVI): 68.5%; growth at 10 µM (OVCAR-8): 55.2%; growth at 10 µM (786-0): 91%; growth at 10 µM (SN12C): 86%; growth at 10 µM (SK-OV-3): 90%; growth at 10 µM (DU-145): 94.5%; growth at 10 µM (U-251): 103% |
| COc1cccc(-c2nc3sccn3c2-c2ccnc(NCCNC(=O)c3cccc(C(F)(F)F)c3)n2)c1 | 83.6 | 54.2 | 55.8 | 63.5 | 76 | 87.5 | 25.8 | 58.6 | 97.8 | 71 | 85.3 | 48.1 | 50.8 | 50.6 | 49.5 | 87.1 | 4.8 | 55 | 75.9 | 38.8 | growth at 10 µM (LOX IMVI): 54.7%; growth at 10 µM (OVCAR-8): 40.5%; growth at 10 µM (786-0): 76%; growth at 10 µM (SN12C): 65.2%; growth at 10 µM (SK-OV-3): 81.1%; growth at 10 µM (DU-145): 67.7%; growth at 10 µM (U-251): 74.5% |
